What was measured:
[1] = test system: human leukemia K562 cells; test: MTT cytotoxic activity assay, K562; assay type: cell-based; details: for IC50: read-out: IC50 K562, MTT, 48 h; for enhancement of potency compared to that of 2d: ratio to 2d, K562
How it was run: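 K562 cells at 5 × 10^4 cells/ml were plated for 2 h, then exposed to test compound at 10–100,000 nM for 48 h. MTT (5 mg/mL stock) was added for a further 4 h and read on a plate reader. DMSO-treated controls were set as 100% viability. IC50 came from nonlinear regression over three independent assays.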

[2] = test system: liver cancer HepG2 cells; test: MTT cytotoxic activity assay, HepG2; assay type: cell-based, human; details: read-out: IC50 HepG2
[3] = test system: K562 cells; test: Flow cytometric analysis of apoptosis; assay type: cell-based, human; details: 30 nM; 48 h
How it was run: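 K562 cells (RPMI-1640, 10% FBS) were seeded in six-well plates and given DMSO or test compound at 30 or 300 nM for 0, 6, 12, 24 and 48 h. Cells were washed twice in ice-cold PBS, resuspended in binding buffer, then stained with Annexin V-FITC (10 min) and PI at 50 μg/mL (10 min) at room temperature in the dark. Flow cytometry with quadrant statistics.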

[4] = test system: HepG2 cells; test: Transwell assay; assay type: cell-based, human; details: 10 nM, 30 nM, 100 nM; 24 h
[5] = test system: K562 cells; test: Morphological changes by microscopy; assay type: cell-based, human; details: 30 nM
How it was run: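 K562 cells were kept in RPMI-1640 with 10% FBS, 2.05 mM glutamine and 1% penicillin/streptomycin at 37 °C and 5% CO2. They were exposed to test compound at 30 nM, and morphology was compared with DMSO-treated cells.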

[6] = test system: HUVEC cells; test: Tube forming assay on Matrigel; assay type: cell-based, human; details: 10 nM, 30 nM, 100 nM; 12 h
[7] = test system: HepG2 cells; test: Wound healing assay; assay type: cell-based, human; details: 48 h, DMSO 184.89 μm

| Compound | IC50 [1] [nM] | IC50 [2] [nM] | enhancement of potency compared to that of 2d [1] | also measured |
| --- | --- | --- | --- | --- |
| 1-(3,5-dimethylbenzyl)-5-(4-methoxyphenyl)indoline-2,3-dione [2p] | 140 ± 30 | 410 ± 30 | – | – |
| 1-(4-methoxybenzyl)-5-(thiophen-3-yl)indoline-2,3-dione [compound 4r] | 80 ± 40 | 3670 ± 1400 | – | – |
| COc1ccc(-c2ccc3c(c2)C(=O)C(=O)N3Cc2ccccc2OC)cc1 [2o, 1-(2-methoxybenzyl)-5-(4-methoxyphenyl)indoline-2,3-dione] | – | – | 8–25 folds | – |
| COc1ccc(-c2ccc3c(c2)C(=O)C(=O)N3Cc2ccc(OC)c(OC)c2)cc1 [2q, 1-(3,4-dimethoxybenzyl)-5-(4-methoxyphenyl)indoline-2,3-dione] | – | – | 8–25 folds | – |
| COc1ccc(-c2ccc3c(c2)C(=O)C(=O)N3Cc2ccc3c(c2)OCO3)cc1 [2v, 1-(benzo[d] [1, 3]dioxol-5-ylmethyl)-5-(4-methoxyphenyl)indoline-2,3-dione] | – | – | 8–25 folds | – |
| COc1ccc(CN2C(=O)C(=O)c3cc(-c4ccc(OC)cc4)ccc32)cc1 [compound 2m, 1-(4-methoxybenzyl)-5-(4-methoxyphenyl)indoline-2,3-dione] | – | – | 8–25 folds | apoptotic rate of K562 cells [3]: 43.4%; effect on HepG2 cells migration (transwell) [4]: could inhibit the HepG2 cells migration and have a dose-dependent inhibitory effect; morphological change: elongated cells (G2/M arrest morphology) ([5]; 6 h, vs DMSO-treated cells): elongated cells increased significantly; morphological change: apoptotic cells ([5]; 24 h): apoptotic cells were clearly observed; effect on tube formation of HUVEC cells [6]: could inhibit the angiogenesis of HUVEC cells and have a dose-dependent inhibitory effect; The distance of migration ([7]; 10 nM): 162.89 μm; The distance of migration ([7]; 30 nM): 135.22 μm; The distance of migration ([7]; 100 nM): 96.24 μm |
| COc1ccc(CN2C(=O)C(=O)c3cc(-c4ccc(C(C)(C)C)cc4)ccc32)cc1 [compound 4e, 5-(4-(tert-butyl)phenyl)-1-(4-methoxybenzyl)indoline-2,3-dione] | – | – | – | drop of cytotoxic activity from that of 4k ([1]; ratio to 4k): 15 folds |
| (Z)-ethyl 2-(1-(4-methoxybenzyl)-5-(4-methoxyphenyl)-2-oxoindolin-3-ylidene)acetate [5d] | 1240 ± 540 | 3390 ± 270 | – | – |
| (Z)-methyl 2-(1-(4-methoxybenzyl)-5-(4-methoxyphenyl)-2-oxoindolin-3-ylidene)acetate [5e] | 1900 ± 140 | 4730 ± 1240 | – | – |

— publication PMC7115506 (European Journal of Medicinal Chemistry, 2018)
